Measured values collected from several papers.
Target: Serine/threonine-protein kinase NLK (NLK, Homo sapiens, UniProt Q9UBE8)
Sequence (Q9UBE8 1-527, as in one of the studies): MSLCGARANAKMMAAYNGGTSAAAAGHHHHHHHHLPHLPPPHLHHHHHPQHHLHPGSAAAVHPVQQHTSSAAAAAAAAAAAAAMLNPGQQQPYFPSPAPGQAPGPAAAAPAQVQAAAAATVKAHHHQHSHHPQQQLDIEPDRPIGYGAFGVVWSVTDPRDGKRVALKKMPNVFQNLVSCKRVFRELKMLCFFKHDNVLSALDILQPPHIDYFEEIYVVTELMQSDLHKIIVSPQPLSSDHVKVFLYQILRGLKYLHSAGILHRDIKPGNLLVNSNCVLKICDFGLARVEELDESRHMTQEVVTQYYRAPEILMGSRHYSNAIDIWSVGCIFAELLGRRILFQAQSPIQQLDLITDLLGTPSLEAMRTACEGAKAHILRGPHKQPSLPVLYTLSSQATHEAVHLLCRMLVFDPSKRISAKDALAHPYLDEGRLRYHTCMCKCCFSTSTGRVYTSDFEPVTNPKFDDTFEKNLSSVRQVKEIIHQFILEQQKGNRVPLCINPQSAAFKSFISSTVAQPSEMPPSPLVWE

| Compound | test | conditions | endpoint | value |
| --- | --- | --- | --- | --- |
| COc1cc(-c2cn(C3CCc4c(F)cccc4N(CC(F)(F)F)C3=O)nn2)ccc1-n1cnc(C)c1 (stereo not shown) | cell-free assay, competition with immobilised ligand | 1 µM | remaining binding | 100% |
| O=C(Nc1cnn(-c2csc(C(=O)NC3COC3)c2)c1)Nc1ccccc1Cl | enzyme activity, inhibitor | 5 µM | remaining activity | 99.5% |
| CC(C)(C)c1nc2c(s1)c1nc(N)ncc1c1ccc(NS(=O)(=O)c3c(F)cccc3F)c(F)c12 | enzyme activity, inhibitor, radiometric | 1 µM | remaining activity | 91% |
| CNC(=O)Nc1ccc2c(c1)CC[C@@]21OC(=O)N(CC(=O)N(Cc2ccc(F)cc2)[C@@H](C)C(F)(F)F)C1=O | binding, competition with immobilised ligand | 1 µM | remaining binding | 82% |
| CNC(=O)c1cc(Oc2ccc(NC(=O)Nc3ccc(Cl)c(C(F)(F)F)c3)cc2)ccn1 | enzyme activity, inhibitor | 0.3 µM | inhibition | -5% |
| O=C(NCCCC1CCCCC1)c1ccc(CNC(=O)c2cnn(-c3ccccc3)c2C(F)(F)F)cc1 | cell-free assay, competition with immobilised ligand | 0.1 µM | remaining binding | 100% |
| Cc1ccc(Nc2nccc(N(C)c3ccc4c(C)n(C)nc4c3)n2)cc1S(N)(=O)=O | enzyme activity, inhibitor | 10 µM | inhibition | 67% |
| Cc1ccc(NC(=O)c2ccc(C)c(C(F)(F)F)c2)cc1C#Cc1nn(C2CCC(O)CC2)c2ncnc(N)c12 (stereo not shown) | cell-free assay | 10 µM | remaining signal | 82% |
| Cc1ccc(C(=O)Nc2ccc(CN3CCN(C)CC3)c(C(F)(F)F)c2)cc1C#Cc1cnc2cccnn12 | cell-free assay | 23.5 nM | remaining signal | 52% |
| O=C(NCc1ncc(C(F)(F)F)cc1Cl)c1ccc2c(c1)C1(CCS(=O)(=O)CC1)[C@H](C1CC1)N2S(=O)(=O)c1ccc(F)cc1 | cell-free assay, competition with immobilised ligand | 1 µM | remaining binding | 100% |
| Cc1cnc(NC2CCOCC2)nc1-n1cnc(C(=O)NC(CN)c2cc(F)cc(Cl)c2)c1 (stereo not shown) | enzyme activity, inhibitor, radiometric | 1 µM | remaining activity | 47% |
| Cn1cncc1C1=CN(c2ncnc3[nH]cnc23)CCS1 | enzyme activity, inhibitor, radiometric | 50 nM | inhibition | 19.6% |
| COc1cc(Cl)c(C(=O)N[C@@H](CN[C@H]2CC[C@@H](N)CC2)Cc2ccc(C#N)cc2)cc1-c1ccc(CN[C@H](C)c2ccc(C)cc2)o1 | enzyme activity, inhibitor | 1 µM | remaining activity | 88% |
| O=C1NC(=O)c2cc(Nc3ccc(F)cc3)c(Nc3ccc(F)cc3)cc21 | cell-free assay | 0.5 µM | remaining signal | 103% |
| CCN(CC)c1ccc(C2=NNC(=O)CC2C)cc1[N+](=O)[O-] (stereo not shown) | enzyme activity, inhibitor | 10 µM | remaining activity | 105% |
| CCN(CC)CCNC(=O)c1c(C)[nH]c(/C=C2\C(=O)Nc3ccc(F)cc32)c1C | enzyme activity, inhibitor | 10 µM | inhibition | 7% |
| CN1CC(Oc2cnc(C#N)cc2-c2ccn3nc(NC(=O)C4CC4)cc3c2)C1 | enzyme activity, inhibitor | 1 µM | inhibition | 10% |
| CC(C)(O)c1cncc(-c2nc3ccc(F)cc3n2C2CC2)c1 | cell-free assay, competition with immobilised ligand | 1 µM | remaining binding | 100% |
| Cc1cc(NC(=O)c2cccc3cc(-c4cccc5[nH]nc(N)c45)ccc23)ccc1F | enzyme activity, inhibitor | 0.1 µM | activity vs control | 97% |
